What all share (assay type): functional
The subject of test [1] is Candida albicans. The test is described as follows: Antimicrobial activity against Candida albicans RCMB 05035 assessed as diameter of zone inhibition at 5 mg/ml after 72 hrs by agar well diffusion assay. The note with it: RCMB 05035, 72 h, read-out: DIZ. Put shortly: (§1)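 Fungi (1 x10^6 CFU/mL, 100 µL) were spread on Sabouraud dextrose agar. 10 mm wells were loaded with 100 µL of test solution at 5 mg/mL in DMSO, or amphotericin B standard at 1 mg/mL. A DMSO negative control was included. Plates were incubated 72 h at 28 °C. Inhibition zone diameter (mm) was recorded as the average of triplicate runs.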
(In general: A growth-free zone around the sample is the usual read-out of agar diffusion tests.)

In test [2] the test system is Proteus vulgaris. The test is described as follows: Antimicrobial activity against Proteus vulgaris RCMB 010085 after overnight incubation by macro-tube dilution technique. Put shortly: (§2)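 Macro-tube twofold dilution following NCCLS guidance, run in nutrient broth. The first tube held 10 mg compound in 2.0 mL DMSO and was serially halved 1:1 into 1.0 mL broth through tube 14; tube 15 was the control. The inoculum was suspended to turbidity in 5.0 mL broth, 0.2 mL was diluted into 40 mL, and 1.0 mL was added per tube. Tubes were incubated overnight at 37 °C. MIC was the lowest concentration with no growth.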

For test [3], the system named is Bacillus subtilis. Kind of test: Antimicrobial activity against Bacillus subtilis RCMB 010063 assessed as diameter of zone inhibition at 5 mg/ml after 24 hrs by agar well diffusion assay. As to conditions: RCMB 010063, 24 h, read-out: DIZ. Put shortly: (§3)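 Agar well diffusion: 100 µL of 1 x10^8 CFU/mL bacteria was spread on nutrient agar. 10 mm wells received 100 µL of compound at 5 mg/mL in DMSO, or ampicillin or gentamycin standards at 1 mg/mL. DMSO served as negative control. Plates were incubated 24 h at 37 °C. Inhibition zone diameter (mm) was measured as the mean of triplicates.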

Test [4] relates to Shigella flexneri. Kind of test: Antimicrobial activity against Shigella flexneri RCMB 0100542 after overnight incubation by macro-tube dilution technique. Put shortly: as §2
The subject of test [5] is Bacillus subtilis. Kind of test: Antimicrobial activity against Bacillus subtilis RCMB 010063 after overnight incubation by macro-tube dilution technique. Put shortly:
as §2

In test [6] the test system is Klebsiella pneumoniae. The test is described as follows: Antimicrobial activity against Klebsiella pneumoniae RCMB 010093 assessed as diameter of zone inhibition at 5 mg/ml after 24 hrs by agar well diffusion assay. As to conditions: RCMB 010093, 24 h, read-out: DIZ. Put shortly: as §3
Test [7] has as its system Shigella flexneri. The test is described as follows: Antimicrobial activity against Shigella flexneri RCMB 0100542 assessed as diameter of zone inhibition at 5 mg/ml after 24 hrs by agar well diffusion assay. The note with it: RCMB 0100542, 24 h, read-out: DIZ. Put shortly: as §3
Test [8] has as its system Aspergillus fumigatus. The test is described as follows: Antimicrobial activity against Aspergillus fumigatus RCMB 02564 assessed as diameter of zone inhibition at 5 mg/ml after 72 hrs by agar well diffusion assay. As to conditions: RCMB 02564, 72 h, read-out: DIZ. In outline:
as §1

Test [9] has as its system Candida albicans. Kind of test: Antimicrobial activity against Candida albicans RCMB 05035 after 72 hrs by macro-tube dilution technique. As to conditions: RCMB 05035, 72 h. In outline:
(§4)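 Twofold macro-tube dilution following NCCLS guidance, run in malt extract broth. 10 mg compound in 2.0 mL DMSO in tube 1 was serially diluted 1:1 through tube 14 into 1.0 mL broth; tube 15 was the control. Culture was suspended to turbidity in 5.0 mL broth, 0.2 mL was diluted into 40 mL, and 1.0 mL was added per tube. Incubation was 72 h at 30 °C. MIC was the lowest concentration with no growth.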

The subject of test [10] is Aspergillus fumigatus. The test is described as follows: Antimicrobial activity against Aspergillus fumigatus RCMB 02564 after 72 hrs by macro-tube dilution technique. The note with it: RCMB 02564, 72 h. Put shortly: as §4
Test [11] relates to Aspergillus clavatus. Kind of test: Antimicrobial activity against Aspergillus clavatus RCMB 02593 after 72 hrs by macro-tube dilution technique. The note with it: RCMB 02593, 72 h. Put shortly: as §4
Test [12] deals with Proteus vulgaris. Kind of test: Antimicrobial activity against Proteus vulgaris RCMB 010085 assessed as diameter of zone inhibition at 5 mg/ml after 24 hrs by agar well diffusion assay. The note with it: RCMB 010085, 24 h, read-out: DIZ. In outline: as §3
Test [13] has as its system Klebsiella pneumoniae. Kind of test: Antimicrobial activity against Klebsiella pneumoniae RCMB 010093 after overnight incubation by macro-tube dilution technique. Put shortly:
as §2

The subject of test [14] is Staphylococcus aureus. The test is described as follows: Antimicrobial activity against Staphylococcus aureus RCMB 010027 after overnight incubation by macro-tube dilution technique. Put shortly:
as §2

In test [15] the test system is Staphylococcus aureus. Kind of test: Antimicrobial activity against Staphylococcus aureus RCMB 010027 assessed as diameter of zone inhibition at 5 mg/ml after 24 hrs by agar well diffusion assay. As to conditions: RCMB 010027, 24 h, read-out: DIZ. In outline:
as §3

The subject of test [16] is Staphylococcus epidermidis. The test is described as follows: Antimicrobial activity against Staphylococcus epidermidis RCMB 010024 assessed as diameter of zone inhibition at 5 mg/ml after 24 hrs by agar well diffusion assay. As to conditions: RCMB 010024, 24 h, read-out: DIZ. In outline:
as §3

The subject of test [17] is Aspergillus clavatus. The test is described as follows: Antimicrobial activity against Aspergillus clavatus RCMB 02593 assessed as diameter of zone inhibition at 5 mg/ml after 72 hrs by agar well diffusion assay. As to conditions: RCMB 02593, 72 h, read-out: DIZ. Put shortly:
as §1

Test [18] deals with Staphylococcus epidermidis. The test is described as follows: Antimicrobial activity against Staphylococcus epidermidis RCMB 010024 after overnight incubation by macro-tube dilution technique. Put shortly: as §2
Test [19] concerns Aspergillus fumigatus. The test is described as follows: Antimicrobial activity against Aspergillus fumigatus RCMB 02564 assessed as diameter of zone inhibition at 1 mg/ml after 72 hrs by agar well diffusion assay. The note with it: RCMB 02564, 72 h, read-out: DIZ.
The test system of test [20] is Candida albicans. The test is described as follows: Antimicrobial activity against Candida albicans RCMB 05035 assessed as diameter of zone inhibition at 1 mg/ml after 72 hrs by agar well diffusion assay. The note with it: RCMB 05035, 72 h, read-out: DIZ.
The subject of test [21] is Aspergillus clavatus. Kind of test: Antimicrobial activity against Aspergillus clavatus RCMB 02593 assessed as diameter of zone inhibition at 1 mg/ml after 72 hrs by agar well diffusion assay. As to conditions: RCMB 02593, 72 h, read-out: DIZ.
Test [22] deals with Staphylococcus aureus. Kind of test: Antimicrobial activity against Staphylococcus aureus RCMB 010027 assessed as diameter of zone inhibition at 1 mg/ml after 24 hrs by agar well diffusion assay. The note with it: RCMB 010027, 24 h, read-out: DIZ.
Test [23] concerns Bacillus subtilis. Kind of test: Antimicrobial activity against Bacillus subtilis RCMB 010063 assessed as diameter of zone inhibition at 1 mg/ml after 24 hrs by agar well diffusion assay. As to conditions: RCMB 010063, 24 h, read-out: DIZ.
The test system of test [24] is Staphylococcus epidermidis. Kind of test: Antimicrobial activity against Staphylococcus epidermidis RCMB 010024 assessed as diameter of zone inhibition at 1 mg/ml after 24 hrs by agar well diffusion assay. As to conditions: RCMB 010024, 24 h, read-out: DIZ.

In brackets after ≈: the same amount, converted by molar mass.

As a reminder, the MIC is the smallest concentration in the dilution series that meets the test's criterion for growth inhibition. Consider `Clc1ccc(-c2nn(-c3ccccc3)cc2/C=N/Nc2ccc3ccccc3n2)cc1`, for which the zone of inhibition at 5000 µg/mL with Candida albicans [1] came to 24.9 mm; with Bacillus subtilis [3] it was 27.6 mm; in the test on Klebsiella pneumoniae [6] it was 22.9 mm; with Shigella flexneri [7], 21.8 mm; with Aspergillus fumigatus [8] it was 21.5 mm; with Proteus vulgaris [12], 21.4 mm. Moreover, the results for the zone of inhibition at 5000 µg/mL (in the test with Staphylococcus aureus [15]; in test [16]; with Aspergillus clavatus [17]) were 24.5 mm, 25.7 mm and 19.8 mm, respectively. For the same compound, the MIC worked out at 3.9 µg/mL (≈ 9.2 µM) against Proteus vulgaris [2]; 3.9 µg/mL (≈ 9.2 µM) in the test with Shigella flexneri [4]; 0.97 µg/mL (≈ 2.29 µM) in the test on Bacillus subtilis [5]; 3.9 µg/mL (≈ 9.2 µM) against Candida albicans [9]; 15.6 µg/mL (≈ 36.9 µM) in the test on Aspergillus fumigatus [10]; 7.81 µg/mL (≈ 18.4 µM) in the test with Aspergillus clavatus [11]. Also, the MIC with Klebsiella pneumoniae [13] was determined as 3.9 µg/mL (≈ 9.2 µM); against Staphylococcus aureus [14], 0.97 µg/mL (≈ 2.29 µM); in test [18], 3.9 µg/mL (≈ 9.2 µM).

Consider `C[C@@H]1[C@H](O)[C@@H](C)/C=C/C=C/C=C/C=C/C=C/C=C/C=C/[C@H](O[C@@H]2O[C@H](C)[C@@H](O)[C@H](N)[C@@H]2O)C[C@@H]2O[C@](O)(C[C@@H](O)C[C@@H](O)[C@H](O)CC[C@@H](O)C[C@@H](O)CC(=O)O[C@H]1C)C[C@H](O)[C@H]2C(=O)O` [AMPHOTERICIN B], for which the zone of inhibition at 1000 µg/mL in the test on Aspergillus fumigatus [19] came out at 23.7 mm; in the test with Candida albicans [20] it was 26.4 mm; in the test on Aspergillus clavatus [21], 21.9 mm. In addition, the MIC came out at 0.48 µg/mL (≈ 0.519 µM) in the test with Candida albicans [9], 0.97 µg/mL (≈ 1.05 µM) against Aspergillus fumigatus [10] and 1.95 µg/mL (≈ 2.11 µM) in the test on Aspergillus clavatus [11].

Turning to `Cc1ccc(-c2nn(-c3ccccc3)cc2/C=N/Nc2ccc3ccccc3n2)cc1`, the zone of inhibition at 5000 µg/mL in the test with Candida albicans [1] was 22.1 mm; in the test on Bacillus subtilis [3] it was 22.4 mm; in the test with Klebsiella pneumoniae [6], 17.6 mm; in the test on Shigella flexneri [7] it was 18.3 mm; in the test on Aspergillus fumigatus [8], 20.5 mm; in the test on Proteus vulgaris [12] it was 16.2 mm. Besides, the zone of inhibition at 5000 µg/mL in the test with Staphylococcus aureus [15] stood at 20.3 mm; in test [16], 20.7 mm; in the test on Aspergillus clavatus [17], 18.3 mm. Also, the MIC came out at 31.2 µg/mL (≈ 77.4 µM) with Proteus vulgaris [2]; 7.81 µg/mL (≈ 19.4 µM) in the test on Shigella flexneri [4]; 0.49 µg/mL (≈ 1.21 µM) in the test with Bacillus subtilis [5]; 0.49 µg/mL (≈ 1.21 µM) against Candida albicans [9]; 0.98 µg/mL (≈ 2.43 µM) against Aspergillus fumigatus [10]; 7.81 µg/mL (≈ 19.4 µM) against Aspergillus clavatus [11]. The MIC is 7.81 µg/mL (≈ 19.4 µM) against Klebsiella pneumoniae [13], 1.95 µg/mL (≈ 4.83 µM) against Staphylococcus aureus [14] and 0.98 µg/mL (≈ 2.43 µM) in [18].

Consider `CC1(C)S[C@@H]2[C@H](NC(=O)[C@H](N)c3ccccc3)C(=O)N2[C@H]1C(=O)O` [AMPICILLIN], for which the zone of inhibition at 1000 µg/mL was found to be 28.9 mm in the test with Staphylococcus aureus [22], 34.6 mm in the test with Bacillus subtilis [23] and 25.4 mm in test [24]. In addition, the MIC in the test with Bacillus subtilis [5] was 0.007 µg/mL (≈ 0.02 µM); with Staphylococcus aureus [14] it was 0.06 µg/mL (≈ 0.172 µM); in test [18] it was 0.48 µg/mL (≈ 1.37 µM).

For the origin of these results see ChEMBL document CHEMBL4138150, “Quinoline derivatives bearing pyrazole moiety: Synthesis and biological evaluation as possible antibacterial and antifungal agents” (2018).
